Source: ChEMBL document CHEMBL4765437, “Design, synthesis and biological evaluation of pyrazolo[3,4-d]pyrimidine-based protein kinase D inhibitors” (Eur J Med Chem, 2020)
pIC50: −log10 of the molar value. Calls of active or inactive are those of the source. The rule behind the calls is not given here.

How the values were obtained:
[1] = Antiproliferative activity against human DND41 cells assessed as reduction in cell viability incubated for 72 hrs by IncuCyte live-cell automated imaging analysis; conditions: DND41, 72 h
NCI-H460 = test: Antiproliferative activity against human NCI-H460 cells assessed as reduction in cell viability incubated for 72 hrs by IncuCyte live-cell automated imaging analysis; conditions: NCI-H460, 72 h
LN-229 = test: Antiproliferative activity against human LN-229 cells assessed as reduction in cell viability incubated for 72 hrs by IncuCyte live-cell automated imaging analysis; conditions: LN-229, 72 h
CAPAN-1 = test: Antiproliferative activity against human CAPAN-1 cells assessed as reduction in cell viability incubated for 72 hrs by IncuCyte live-cell automated imaging analysis; conditions: CAPAN-1, 72 h
HCT-116 = test: Antiproliferative activity against human HCT-116 cells assessed as reduction in cell viability incubated for 72 hrs by IncuCyte live-cell automated imaging analysis; conditions: HCT-116, 72 h
K562 = test: Antiproliferative activity against human K562 cells assessed as reduction in cell viability incubated for 72 hrs by IncuCyte live-cell automated imaging analysis; conditions: K562, 72 h
Z-138 = test: Antiproliferative activity against human Z138 cells assessed as reduction in cell viability incubated for 72 hrs by IncuCyte live-cell automated imaging analysis; conditions: Z-138, 72 h
HL-60 = test: Antiproliferative activity against human HL-60 cells assessed as reduction in cell viability incubated for 72 hrs by IncuCyte live-cell automated imaging analysis; conditions: HL-60, 72 h
[2] = target: T1, Serine/threonine-protein kinase D2 (Homo sapiens, UniProt Q9BZL6); test: Inhibition of recombinant FLAG-tagged PKD2 (unknown origin) expressed in HEK293T cells using Syntide-2 as substrate measured after 15 mins by ADP-Glo assay
T1 sequence (Q9BZL6 whole entry): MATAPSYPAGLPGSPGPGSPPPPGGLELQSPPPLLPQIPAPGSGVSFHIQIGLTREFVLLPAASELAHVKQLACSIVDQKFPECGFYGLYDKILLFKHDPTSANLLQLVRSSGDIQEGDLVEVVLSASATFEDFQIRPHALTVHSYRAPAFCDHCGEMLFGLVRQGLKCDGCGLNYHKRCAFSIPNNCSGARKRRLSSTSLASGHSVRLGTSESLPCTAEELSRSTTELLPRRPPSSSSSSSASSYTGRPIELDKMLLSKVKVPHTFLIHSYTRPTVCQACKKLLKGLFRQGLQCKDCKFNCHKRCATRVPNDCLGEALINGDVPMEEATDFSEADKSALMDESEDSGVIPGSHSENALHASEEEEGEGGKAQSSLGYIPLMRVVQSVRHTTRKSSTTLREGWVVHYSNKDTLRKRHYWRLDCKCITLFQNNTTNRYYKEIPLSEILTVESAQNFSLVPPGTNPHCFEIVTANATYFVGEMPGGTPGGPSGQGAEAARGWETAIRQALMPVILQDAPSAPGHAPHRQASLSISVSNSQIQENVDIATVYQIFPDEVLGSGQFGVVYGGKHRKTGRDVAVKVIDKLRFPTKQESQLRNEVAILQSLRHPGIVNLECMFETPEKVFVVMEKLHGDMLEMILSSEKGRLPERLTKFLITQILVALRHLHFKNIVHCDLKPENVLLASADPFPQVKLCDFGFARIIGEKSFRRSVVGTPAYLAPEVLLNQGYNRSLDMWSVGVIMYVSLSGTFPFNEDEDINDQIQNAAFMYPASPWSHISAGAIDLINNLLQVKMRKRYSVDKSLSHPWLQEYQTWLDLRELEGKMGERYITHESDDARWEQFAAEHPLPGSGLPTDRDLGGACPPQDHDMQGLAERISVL

[3] = target: T2, Serine/threonine-protein kinase D1 (Homo sapiens, UniProt Q15139); test: Inhibition of recombinant FLAG-tagged PKD1 (unknown origin) expressed in HEK293T cells using Syntide-2 as substrate measured after 15 mins by ADP-Glo assay
T2 sequence (Q15139 whole entry): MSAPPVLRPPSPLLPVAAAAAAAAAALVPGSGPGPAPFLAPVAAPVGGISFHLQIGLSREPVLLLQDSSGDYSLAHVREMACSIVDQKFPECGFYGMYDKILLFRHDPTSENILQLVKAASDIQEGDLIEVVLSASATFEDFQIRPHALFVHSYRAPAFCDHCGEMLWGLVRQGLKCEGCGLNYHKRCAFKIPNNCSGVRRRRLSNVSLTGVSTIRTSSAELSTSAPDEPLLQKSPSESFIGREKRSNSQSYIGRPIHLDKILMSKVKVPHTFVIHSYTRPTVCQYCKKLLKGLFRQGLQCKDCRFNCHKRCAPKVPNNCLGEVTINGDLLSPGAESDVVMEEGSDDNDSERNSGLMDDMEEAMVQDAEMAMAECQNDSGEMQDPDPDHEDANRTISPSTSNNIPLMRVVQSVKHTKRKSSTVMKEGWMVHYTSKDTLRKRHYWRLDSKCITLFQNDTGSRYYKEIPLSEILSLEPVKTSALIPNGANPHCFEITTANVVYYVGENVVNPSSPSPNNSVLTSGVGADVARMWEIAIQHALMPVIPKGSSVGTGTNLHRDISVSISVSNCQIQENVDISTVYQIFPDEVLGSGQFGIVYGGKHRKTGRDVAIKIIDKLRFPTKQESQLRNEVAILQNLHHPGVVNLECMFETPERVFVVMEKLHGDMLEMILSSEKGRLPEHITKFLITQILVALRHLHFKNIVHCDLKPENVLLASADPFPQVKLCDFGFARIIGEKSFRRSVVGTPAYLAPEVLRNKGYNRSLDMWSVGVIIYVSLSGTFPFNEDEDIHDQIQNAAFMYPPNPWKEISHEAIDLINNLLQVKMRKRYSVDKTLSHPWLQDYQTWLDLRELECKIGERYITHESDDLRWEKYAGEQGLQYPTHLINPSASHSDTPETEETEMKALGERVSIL

[4] = target: Protein kinase C delta type (Homo sapiens) (UniProt Q05655); test: Inhibition of recombinant human full-length N-terminal GST-fused PKCdelta (1 to 676 residues) expressed in baculovirus expression system at 1 to 10 uM using MARCKS peptide as substrate measured after 10 mins by [gamma-32P]ATP by scintillation counting method; conditions: dose 1-10 µM
Method in brief: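 Radiometric PKCδ assay: 50 mM Tris-HCl pH 7.4, 10 mM MgCl2, 4 µL phosphatidylserine/PDBu vesicle stock (dried lipids resuspended in 50 mM Tris pH 7.4 and sonicated), 50 ng PKCδ, 5 µg MARCKS peptide substrate, 25 µM ATP plus 2 µCi [γ-32P]ATP.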

[5] = target: T3, Serine/threonine-protein kinase D3 (Homo sapiens, UniProt O94806); test: Inhibition of recombinant FLAG-tagged PKD3 (unknown origin) expressed in HEK293T cells using Syntide-2 as substrate measured after 15 mins by ADP-Glo assay
T3 sequence (O94806 whole entry): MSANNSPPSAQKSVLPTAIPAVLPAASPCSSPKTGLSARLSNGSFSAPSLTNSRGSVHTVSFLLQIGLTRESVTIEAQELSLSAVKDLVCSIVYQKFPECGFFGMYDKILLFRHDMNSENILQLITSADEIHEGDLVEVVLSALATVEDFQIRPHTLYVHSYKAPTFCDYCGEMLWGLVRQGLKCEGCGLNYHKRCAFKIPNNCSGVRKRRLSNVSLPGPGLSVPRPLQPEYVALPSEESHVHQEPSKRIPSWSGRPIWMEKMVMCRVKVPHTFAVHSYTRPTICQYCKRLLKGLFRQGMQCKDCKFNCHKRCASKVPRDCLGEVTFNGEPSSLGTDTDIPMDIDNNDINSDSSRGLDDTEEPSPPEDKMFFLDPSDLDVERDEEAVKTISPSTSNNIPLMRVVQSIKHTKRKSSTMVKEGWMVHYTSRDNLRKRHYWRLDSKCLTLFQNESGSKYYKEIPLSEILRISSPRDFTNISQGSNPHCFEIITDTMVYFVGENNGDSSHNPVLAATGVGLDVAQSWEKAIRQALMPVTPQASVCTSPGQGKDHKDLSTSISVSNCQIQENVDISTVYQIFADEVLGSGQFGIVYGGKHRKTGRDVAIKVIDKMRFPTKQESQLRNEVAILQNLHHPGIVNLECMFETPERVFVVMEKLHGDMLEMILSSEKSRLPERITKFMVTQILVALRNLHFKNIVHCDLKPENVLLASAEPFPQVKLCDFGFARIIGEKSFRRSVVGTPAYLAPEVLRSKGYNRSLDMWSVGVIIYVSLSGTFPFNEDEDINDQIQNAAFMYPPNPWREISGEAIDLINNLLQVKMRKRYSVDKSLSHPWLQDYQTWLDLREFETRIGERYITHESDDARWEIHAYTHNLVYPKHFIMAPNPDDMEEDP

[6] = target: Calcium/calmodulin-dependent protein kinase type II subunit alpha (Homo sapiens) (UniProt Q9UQM7); test: Inhibition of recombinant human full-length N-terminal GST-fused CaMK2alpha (1 to 478 residues) expressed in baculovirus expression system at 1 to 10 uM using Syntide-2 peptide as substrate measured after 10 mins by [gamma-32P]ATP by scintillation counting method; conditions: dose 1-10 µM
Method in brief: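 Radiometric kinase assay in 40 µL: 50 mM Tris-HCl pH 7.4, 10 mM MgCl2, 2 mM CaCl2, calmodulin, 50 ng CAMKIIα, 2 µg Syntide-2 substrate, 25 µM ATP plus 2 µCi [γ-32P]ATP, with compounds at the indicated concentrations.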

PANC-1 [7] = test: Antiproliferative activity against human PANC-1 cells assessed as reduction in cell proliferation at 5 uM measured after 96 to 144 hrs by MTT assay; assay type: functional, cell-based; conditions: time 96-144 hrs
Method in brief: (§1)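 PANC-1 cells at 2000 cells/well, attached 4 h, then given compound at 5 µM or 0.25% DMSO vehicle. Grown 0, 48, 96 or 144 h, then MTT at 0.5 mg/mL final for 3 h, lysis in DMSO, absorbance at 550 nm. Four experiments (n=4), mean and SEM; two-way ANOVA with Dunnett's test against DMSO.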

PANC-1 [8] = test: Antiproliferative activity against human PANC-1 cells assessed as reduction in cell proliferation at 5 uM measured after 48 to 144 hrs by MTT assay; assay type: functional, cell-based; conditions: time 48-144 hrs; method in brief: as §1

Calcium/calmodulin-dependent protein kinase type II subunit alpha (Homo sapiens), sequence (Q9UQM7 whole entry, the tested form may be a part): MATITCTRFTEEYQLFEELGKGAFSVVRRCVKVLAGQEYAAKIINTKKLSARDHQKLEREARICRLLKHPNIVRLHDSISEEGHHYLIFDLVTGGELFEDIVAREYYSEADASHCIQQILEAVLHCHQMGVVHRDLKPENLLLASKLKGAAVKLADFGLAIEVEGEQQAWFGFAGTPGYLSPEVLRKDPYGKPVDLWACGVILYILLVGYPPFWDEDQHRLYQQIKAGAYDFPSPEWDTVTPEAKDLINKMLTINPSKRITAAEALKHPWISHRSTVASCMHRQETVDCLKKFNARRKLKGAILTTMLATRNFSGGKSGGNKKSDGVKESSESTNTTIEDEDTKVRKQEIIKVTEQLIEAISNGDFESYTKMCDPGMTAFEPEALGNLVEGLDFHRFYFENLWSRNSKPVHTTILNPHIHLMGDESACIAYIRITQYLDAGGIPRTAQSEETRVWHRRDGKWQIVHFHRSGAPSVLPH
Protein kinase C delta type (Homo sapiens), sequence (Q05655 whole entry, looked up, the tested form may be a part): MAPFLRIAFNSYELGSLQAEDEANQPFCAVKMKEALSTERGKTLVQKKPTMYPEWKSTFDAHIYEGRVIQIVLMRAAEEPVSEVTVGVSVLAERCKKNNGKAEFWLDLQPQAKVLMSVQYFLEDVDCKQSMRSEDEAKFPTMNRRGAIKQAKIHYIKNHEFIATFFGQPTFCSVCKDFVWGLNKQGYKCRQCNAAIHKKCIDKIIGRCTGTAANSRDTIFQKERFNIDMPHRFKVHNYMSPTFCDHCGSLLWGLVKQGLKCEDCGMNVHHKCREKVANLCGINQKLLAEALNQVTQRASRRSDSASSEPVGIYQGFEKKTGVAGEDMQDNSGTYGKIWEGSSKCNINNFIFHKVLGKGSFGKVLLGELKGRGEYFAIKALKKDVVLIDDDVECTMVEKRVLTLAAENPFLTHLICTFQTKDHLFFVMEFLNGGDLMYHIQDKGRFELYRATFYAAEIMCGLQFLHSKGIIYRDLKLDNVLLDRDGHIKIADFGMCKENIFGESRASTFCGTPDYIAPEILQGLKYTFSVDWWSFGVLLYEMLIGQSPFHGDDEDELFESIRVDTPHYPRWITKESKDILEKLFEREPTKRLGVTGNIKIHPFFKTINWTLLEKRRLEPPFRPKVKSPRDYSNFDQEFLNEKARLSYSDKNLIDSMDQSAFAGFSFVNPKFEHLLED

| pIC50 (NCI-H460) | pIC50 (HCT-116) | pIC50 (K562) | pIC50 (HL-60) | pIC50 [2] | pIC50 [3] | inhibition [4] | pIC50 [5] | inhibition [6] | SMILES | pIC50 [1] | pIC50 (LN-229) | pIC50 (CAPAN-1) | pIC50 (Z-138) | Activity (PANC-1 [7]) | Activity (PANC-1 [8]) |
| --- | --- | --- | --- | --- | --- | --- | --- | --- | --- | --- | --- | --- | --- | --- | --- |
| < 4.00 | < 4.26 | < 4.00 | < 4.00 |  |  |  |  |  | CCOc1ccc2cc(-c3nn(CC4CCN(C)CC4)c4ncnc(N)c34)ccc2n1 | 4.45 | 4.34 | < 4.00 | 4.52 |  |  |
| 4.13 | 4.20 | < 4.47 | < 4.59 |  |  |  |  |  | Cn1cc(-c2nn(C(C)(C)C)c3ncnc(N)c23)c2ccccc21 | < 4.38 | < 4.11 | 4.67 | < 4.42 |  |  |
| 5.40 | 5.60 | 5.43 | 5.11 | 7.03 | 6.97 | inactive | 6.97 | inactive | CC(C)(C)n1nc(-c2c[nH]c3ccccc23)c2c(N)ncnc21 | 5.01 | 4.41 | 5.80 | 5.01 | Active |  |
| < 4.02 | < 4.00 | < 4.00 | 4.75 |  |  |  |  |  | Nc1ncnc2c1c(-c1c[nH]c3ccccc13)nn2CC1CCNCC1 | 4.37 | 4.09 | 4.39 | 4.45 |  | inactive |
| 4.85 | 4.87 | 4.92 | 4.56 |  |  |  |  |  | CC(C)(CO)Cn1nc(-c2c[nH]c3ccccc23)c2c(N)ncnc21 | 4.88 | 4.28 | 5.33 | 4.71 |  |  |
| 5.72 | 5.77 | 5.66 | 6.00 | 8.05 | 7.80 |  |  |  | CC[C@@H](N)CNc1ccnc(-c2cc(-c3cnn(C)c3)ccc2O)n1 | 6.00 | 6.22 | 5.74 | 6.15 |  |  |
| < 4.00 | < 4.00 | < 4.44 | 4.62 | 6.10 | 5.99 |  | 6.21 |  | CC(C)(C)n1nc(Cc2cccc3ccccc23)c2c(N)ncnc21 | < 4.58 | < 4.00 | 4.64 | < 4.63 |  |  |
